The subject of test [1] is Rattus norvegicus. Put plainly: Antiinflammatory activity in Wistar rat assessed as inhibition of carrageenan-induced paw edema at 100 mg/kg, ip administered 30 mins prior to carrageenan challenge measured after 3 hrs relative to vehicle-treated control. The test is classed as functional. As to conditions: route intraperitoneal. The essentials: (§1)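 Adult male Wistar rats (150–170 g), fasted overnight with water, n = 6 per group. Vehicle (Tween 80/absolute ethanol/0.9 % saline 1:1:18; 2.5 ml/kg) or drug given i.p. 30 min before 0.05 ml of 1 % carrageenan into the left hind paw. Paw volume to the tibiotarsal joint measured by plethysmometer at 0, 1, 3, 5 h. Oedema = VT − V0; % inhibition against vehicle controls. Mean ± SEM, Student's t test.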
(In general: In the carrageenan paw model, swelling and tenderness develop within hours.)

Test [2] concerns Rattus norvegicus. The test can be described thus: Antiinflammatory activity in Wistar rat assessed as inhibition of carrageenan-induced paw edema at 50 mg/kg, ip administered 30 mins prior to carrageenan challenge measured after 1 hr relative to vehicle-treated control. The test is classed as functional. As to conditions: route intraperitoneal. The gist of the method:
as §1

The subject of test [3] is Rattus norvegicus. The test can be described thus: Antiinflammatory activity in Wistar rat assessed as inhibition of carrageenan-induced paw edema at 100 mg/kg, ip administered 30 mins prior to carrageenan challenge measured after 1 hr relative to vehicle-treated control. It is filed as functional. As to conditions: route intraperitoneal. The essentials:
as §1

In test [4] the test system is Rattus norvegicus. The test can be described thus: Antiinflammatory activity in ip dosed Wistar rat assessed as inhibition of carrageenan-induced paw edema administered 30 mins prior to carrageenan challenge measured after 1 to 5 hrs relative to vehicle-treated control. It is filed as functional, organism-based. The essentials: as §1
Test [5] has as its system Rattus norvegicus. Put plainly: Gastroprotective activity in Wistar rat assessed as inhibition of HCl/ethanol-induced gastric ulcer at 100 mg/kg, ip administered 30 mins prior to HCl/ethanol challenge measured after 1 hr relative to vehicle-treated control. It is filed as functional. As to conditions: Stomach, route intraperitoneal. The essentials: (§2)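 Male Wistar rats (150–170 g), fasted 24 h, six per group. Vehicle (Tween 80/ethanol/saline 1/1/18) or treatment given i.p.; 30 min later, oral 150 mM HCl/EtOH (40:60, v/v), 1 ml/100 g. Killed 1 h afterwards. Stomachs opened along the greater curvature and stretched out. Summed lesion length (mm) taken as lesion index; % inhibition against vehicle controls. Mean ± SEM, Student's t test.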

Test [6] concerns Rattus norvegicus. The test can be described thus: Antiinflammatory activity in Wistar rat assessed as inhibition of carrageenan-induced paw edema at 50 mg/kg, ip administered 30 mins prior to carrageenan challenge measured after 5 hrs relative to vehicle-treated control. It is filed as functional. As to conditions: route intraperitoneal. The essentials: as §1
Test [7] has as its system Rattus norvegicus. The test can be described thus: Antiinflammatory activity in Wistar rat assessed as inhibition of carrageenan-induced paw edema at 100 mg/kg, ip administered 30 mins prior to carrageenan challenge measured after 5 hrs relative to vehicle-treated control. It is filed as functional. Conditions: route intraperitoneal. The essentials: as §1
Test [8] has as its system Rattus norvegicus. The test can be described thus: Gastroprotective activity in Wistar rat assessed as inhibition of HCl/ethanol-induced gastric ulcer at 50 mg/kg, ip administered 30 mins prior to HCl/ethanol challenge measured after 1 hr relative to vehicle-treated control. The test is classed as functional. As to conditions: Stomach, route intraperitoneal. The gist of the method: as §2

The subject of test [9] is Rattus norvegicus. Put plainly: Antiinflammatory activity in Wistar rat assessed as inhibition of carrageenan-induced paw edema at 50 mg/kg, ip administered 30 mins prior to carrageenan challenge measured after 3 hrs relative to vehicle-treated control. The test is classed as functional. As to conditions: route intraperitoneal. The gist of the method:
as §1

Each structure is given as a SMILES string.

Broadly, the inhibition in vivo is the share of the control response that was lost under treatment. For the molecule `CCOC(=O)c1c(C)nc2c3c(C)nn(-c4ccccc4)c3ncn2c1=N`, the inhibition in vivo at 100 mg/kg came out at 82.8% with Rattus norvegicus [1], 94.2% with Rattus norvegicus [3], 91.4% in the test with Rattus norvegicus [5] and 68.8% with Rattus norvegicus [7]. Besides, the inhibition in vivo at 50 mg/kg turned out to be 62.3% in the test with Rattus norvegicus [2], 59.4% in the test with Rattus norvegicus [6], 72.5% in the test on Rattus norvegicus [8] and 60% in the test with Rattus norvegicus [9]. For the same molecule, the inhibition result with Rattus norvegicus [4] is “Dose-dependent effect”.

Consider `Cc1nc2c3c(C)nn(-c4ccccc4)c3ncn2c(=N)c1C#N`, for which the inhibition in vivo at 100 mg/kg was found to be 71.4% in the test with Rattus norvegicus [1], 92.2% in the test with Rattus norvegicus [3] and 62.8% in the test with Rattus norvegicus [7]. For the same molecule, the inhibition in vivo at 50 mg/kg turned out to be 59.2% with Rattus norvegicus [2], 58% with Rattus norvegicus [6], 68.4% in the test with Rattus norvegicus [8] and 59% in the test with Rattus norvegicus [9]. For the same molecule, in the test with Rattus norvegicus [4], the inhibition entry was “Dose-dependent effect”.

In the case of `Cc1nn(-c2ccccc2)c2ncn3c(=N)c(C#N)cnc3c12`, the inhibition in vivo at 100 mg/kg worked out at 56.8% in the test on Rattus norvegicus [1], 80.4% with Rattus norvegicus [3], 64.7% in the test with Rattus norvegicus [5] and 58.1% in the test with Rattus norvegicus [7]. Further, the inhibition in vivo at 50 mg/kg in the test on Rattus norvegicus [2] worked out at 42.6%; in the test on Rattus norvegicus [6], 39.8%; in the test with Rattus norvegicus [8], 48.6%; with Rattus norvegicus [9], 40.6%. The inhibition entry in the test with Rattus norvegicus [4] is “Dose-dependent effect”.

As for `CCOC(=O)c1c(CC)nc2c3c(C)nn(-c4ccccc4)c3ncn2c1=N`, the inhibition in vivo at 100 mg/kg amounted to 42.9% in the test with Rattus norvegicus [1], 65.7% in the test on Rattus norvegicus [3], 52.2% with Rattus norvegicus [5] and 40.2% in the test with Rattus norvegicus [7]. In addition, the inhibition in vivo at 50 mg/kg in the test with Rattus norvegicus [2] amounted to 32%; with Rattus norvegicus [6], 25.1%; with Rattus norvegicus [8], 40.2%; with Rattus norvegicus [9] it was 28.8%. The inhibition entry with Rattus norvegicus [4] is “Dose-dependent effect”.

`CN/C(=N\CCSCc1nc[nH]c1C)NC#N` [CIMETIDINE]: the inhibition in vivo at 100 mg/kg in the test with Rattus norvegicus [5] was determined as 74%.

(Values after ChEMBL document CHEMBL2429857, “Synthesis and pharmacological evaluation of pyrazolopyrimidopyrimidine derivatives: anti-inflammatory agents with gastroprotective effect in rats” (2013).)
